These results are taken from ChEMBL document CHEMBL4665761, “Optimizing the Benefit/Risk of Acetyl-CoA Carboxylase Inhibitors through Liver Targeting” (J Med Chem, 2020).

Converted amounts (≈) assume the structure as drawn.

A word on the Kp: it is tissue or fluid exposure divided by exposure in the circulation. For orientation: inhibition in vivo means the change of the read-out against control, counted positive when it falls. What is called IC50 is the concentration at which inhibition is half-maximal. For orientation: clearance means a measure of how efficiently the substance is removed, as volume per time.

The target in one data set is T1, OATP1B3 (Homo sapiens, UniProt Q9NPD5).
T1 sequence (Q9NPD5 whole entry): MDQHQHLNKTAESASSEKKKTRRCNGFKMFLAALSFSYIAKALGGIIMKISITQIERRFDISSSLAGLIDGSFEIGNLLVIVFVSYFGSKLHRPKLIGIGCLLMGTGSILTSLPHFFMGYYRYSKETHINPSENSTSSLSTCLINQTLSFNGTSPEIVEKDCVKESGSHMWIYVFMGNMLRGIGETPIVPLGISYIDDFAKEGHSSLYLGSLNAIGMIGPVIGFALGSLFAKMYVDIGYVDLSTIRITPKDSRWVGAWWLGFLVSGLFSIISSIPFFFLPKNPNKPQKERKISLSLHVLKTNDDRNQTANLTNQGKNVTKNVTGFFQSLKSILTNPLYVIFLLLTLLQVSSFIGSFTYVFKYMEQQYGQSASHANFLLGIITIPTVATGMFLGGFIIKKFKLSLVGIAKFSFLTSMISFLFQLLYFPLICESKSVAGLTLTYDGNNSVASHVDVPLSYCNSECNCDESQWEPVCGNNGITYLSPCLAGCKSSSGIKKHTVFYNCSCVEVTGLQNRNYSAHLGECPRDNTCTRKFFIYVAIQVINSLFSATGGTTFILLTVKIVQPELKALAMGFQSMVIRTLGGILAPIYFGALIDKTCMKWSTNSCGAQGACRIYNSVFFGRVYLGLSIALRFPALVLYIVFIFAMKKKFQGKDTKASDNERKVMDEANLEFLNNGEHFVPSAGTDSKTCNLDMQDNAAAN
In words: Substrate activity at human OATP1B3 stably expressed in HEK293 cells assessed as ratio of total to passive cellular uptake at 1 uM incubated for 5 mins by LC/MS-MS analysis. Format: ADME, cell-based. The settings on record: HEK293 cells stably expressing human OATP1B3. The method in brief:
(§1)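 Transfected versus parental HEK293 cells exposed at 1 µM for 5 min at 37 °C. Ratio is total (transfected) over passive (parental) uptake; >2 denotes substrate.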

For another data set, the target named is T2, OATP1B1 (Homo sapiens, UniProt Q9Y6L6).
T2 sequence (Q9Y6L6 whole entry): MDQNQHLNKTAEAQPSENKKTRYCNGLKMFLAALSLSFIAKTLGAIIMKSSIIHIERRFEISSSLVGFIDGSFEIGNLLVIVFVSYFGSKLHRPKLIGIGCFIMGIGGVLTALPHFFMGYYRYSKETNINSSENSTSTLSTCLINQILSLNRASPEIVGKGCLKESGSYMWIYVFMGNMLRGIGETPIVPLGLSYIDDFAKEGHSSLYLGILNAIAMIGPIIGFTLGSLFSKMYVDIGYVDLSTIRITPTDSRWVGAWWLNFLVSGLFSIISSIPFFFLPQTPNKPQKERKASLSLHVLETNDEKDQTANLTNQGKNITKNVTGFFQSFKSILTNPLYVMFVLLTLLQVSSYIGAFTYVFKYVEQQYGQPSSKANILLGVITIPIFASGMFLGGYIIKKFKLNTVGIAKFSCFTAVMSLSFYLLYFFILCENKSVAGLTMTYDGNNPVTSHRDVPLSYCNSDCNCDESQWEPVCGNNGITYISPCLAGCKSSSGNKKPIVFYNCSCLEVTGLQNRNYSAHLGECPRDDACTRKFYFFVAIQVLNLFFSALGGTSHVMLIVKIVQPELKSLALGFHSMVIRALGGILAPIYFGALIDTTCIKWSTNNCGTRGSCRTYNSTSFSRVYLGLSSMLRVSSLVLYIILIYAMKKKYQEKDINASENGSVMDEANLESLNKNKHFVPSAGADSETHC
In words: Substrate activity at human OATP1B1 stably expressed in HEK293 cells assessed as ratio of total to passive cellular uptake at 1 uM incubated for 5 mins by LC/MS-MS analysis. The format is ADME, cell-based. Particulars: HEK293 cells stably expressing human OATP1B1; call rule not given here. The method in brief:
as §1

Data set [1] can be described thus: Ratio of drug uptake in Wistar-Hannover rat liver to plasma at 30 mg/kg, po after 6 hrs by LC/MS-MS analysis. Format: ADME, organism-based. Particulars: liver and plasma. The method in brief:
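Male Wistar-Hannover rats (n = 2 or 3) dosed orally as a suspension in 0.5% methyl cellulose with 0.1% Tween 80. Plasma and liver sampled 6 h post-dose. Kp is total liver/plasma; Kpu,u uses unbound fractions from equilibrium dialysis of plasma and liver.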

Data set [2] in a line: Inhibition of DNL in Sprague-Dawley rat assessed as reduction in DNL level in bone marrow at 300 mg/kg, po pretreated with 1 hr followed by [14C]-acetate treatment and measured after 1 hr relative to control. Format: functional. Particulars: time 2 hrs. The method in brief:
(§2)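 Sprague-Dawley rats given single oral doses of 0.03–300 mg/kg in 0.5% methyl cellulose vehicle, n = 16 per dose. Read-out is incorporation of 14C-acetate into lipids in liver, bone marrow and lung, measured at 2 h post-dose relative to vehicle. Data are mean ± SEM. EC50 is reported with a 95% confidence interval.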

Data set [3] is described as follows: Inhibition of DNL in Sprague-Dawley rat assessed as reduction in DNL level in liver at 300 mg/kg, po pretreated with one hr followed by [14C]-acetate treatment and measured after 1 hr relative to control. Format: functional. A digest of the protocol:
as §2

The next data set has as its system TK6. In words: Genotoxicity in human TK6 cells in presence of (aroclor-induced rat liver S9 fraction/NADPH by micronucleus test. Format: toxicity, cell-based. The method in brief:
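In vitro micronucleus assay in Chinese hamster ovary or TK6 cells, run with and without metabolic activation by aroclor-induced rat liver S9 fraction plus NADPH.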

Data set [4] concerns the target UDP-glucuronosyltransferase 1A6 (Homo sapiens, UniProt P19224). In words: Inhibition of UGT1A6 in human liver microsomes incubated for 90 mins in presence of UDPGA by LC-MS/MS analysis. The format is ADME. (In general: Liver microsomes are vesicles of endoplasmic reticulum, rich in cytochrome P450 enzymes.)
Data set [5] is described as follows: Induction of CYP3A4 mRNA expression in human hepatocytes at 0.5 to 200 uM. The format is ADME, cell-based, Hepatocyte. Particulars: dose 0.5-200 µM. A digest of the protocol:
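Individual human hepatocyte lots treated at 0.5–200 µM. Read-out is messenger RNA levels of CYP1A2 and CYP3A4.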

Another data set deals with Cytochrome P450 3A4 (Homo sapiens, UniProt P08684). In words: inhibition of CYP3A4 in human liver microsomes. The format is ADME.
Chain of Cytochrome P450 3A4 (P08684 whole entry): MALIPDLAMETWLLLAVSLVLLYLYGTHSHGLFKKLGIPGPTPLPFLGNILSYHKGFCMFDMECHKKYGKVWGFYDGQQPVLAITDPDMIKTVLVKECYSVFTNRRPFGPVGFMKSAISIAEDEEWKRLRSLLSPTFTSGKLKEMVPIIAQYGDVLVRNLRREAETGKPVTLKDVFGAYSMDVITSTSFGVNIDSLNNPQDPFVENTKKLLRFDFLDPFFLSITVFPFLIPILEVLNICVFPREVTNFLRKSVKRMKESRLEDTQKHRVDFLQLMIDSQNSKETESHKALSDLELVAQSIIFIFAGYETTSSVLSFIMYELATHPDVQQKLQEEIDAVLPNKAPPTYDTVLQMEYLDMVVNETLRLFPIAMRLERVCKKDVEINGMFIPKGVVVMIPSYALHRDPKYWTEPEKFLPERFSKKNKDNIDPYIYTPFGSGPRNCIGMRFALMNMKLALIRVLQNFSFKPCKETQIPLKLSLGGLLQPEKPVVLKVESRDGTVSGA
A short description of data set [6]: Inhibition of rat ACC2 using acetyl-CoA as substrate incubated for 20 mins in presence of [14C]O3 by liquid scintillation counting method. A digest of the protocol: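 Purified rat isozyme in a 96-well radioenzymatic assay measuring incorporation of [14C]-bicarbonate into [14C]-malonyl-CoA. Dose-response run at saturating ATP, where IC50 approximates Ki for uncompetitive inhibitors.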

Data set [7] in a line: Drug recovery in bile duct-cannulated Wistar-Hannover rat bile at 1 mg/kg, iv and measured up to 24 hrs by LC/MS-MS analysis. Format: ADME, organism-based. The settings on record: read-out: Drug recovery. A digest of the protocol:
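Rats received a 1 mg/kg IV dose. Bile was pooled over 0–24 h and analysed for unchanged parent.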

Data set [8] in a line: Thermodynamic solubility of the compound at pH 7.4 after 24 hrs. The format is physicochemical. The settings on record: buffer, read-out: Therm_solubility.
Data set [9] can be described thus: Clearance in cynomolgus monkey plasma at 1 mg/kg, iv and measured up to 72 hrs by LC/MS-MS analysis. Format: ADME, organism-based, Macaca fascicularis. A digest of the protocol: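 Cynomolgus monkeys dosed 1 mg/kg IV as the tris salt in 2% N-methylpyrrolidone/98% sulfobutylether-β-cyclodextrin (12.5%) in 50 mM TRIS, pH 8.0, or PO as the tris salt. Plasma was analysed by LC-MS/MS, n = 2. CL = IV dose/AUC; Vss = dose/(AUC × elimination rate constant); Cmax taken from observed data.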

Chain of UDP-glucuronosyltransferase 1A6 (P19224 whole entry): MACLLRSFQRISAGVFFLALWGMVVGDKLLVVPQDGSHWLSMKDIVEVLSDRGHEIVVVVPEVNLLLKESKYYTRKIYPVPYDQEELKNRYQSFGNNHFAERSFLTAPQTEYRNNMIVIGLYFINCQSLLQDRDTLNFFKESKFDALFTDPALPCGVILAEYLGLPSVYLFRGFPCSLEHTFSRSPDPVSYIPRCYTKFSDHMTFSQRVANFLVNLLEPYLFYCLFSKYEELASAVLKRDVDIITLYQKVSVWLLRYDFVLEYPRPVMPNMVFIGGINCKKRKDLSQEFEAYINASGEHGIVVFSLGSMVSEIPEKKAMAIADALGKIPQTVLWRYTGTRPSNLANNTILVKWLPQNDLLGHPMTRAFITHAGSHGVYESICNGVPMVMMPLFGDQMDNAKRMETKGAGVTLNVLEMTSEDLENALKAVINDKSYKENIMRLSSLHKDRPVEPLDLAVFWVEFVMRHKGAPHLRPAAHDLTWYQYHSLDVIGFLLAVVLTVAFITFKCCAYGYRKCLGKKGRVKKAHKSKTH

As to `COc1cc(C(=O)N2CCC3(CC2)CC(=O)c2nn(C(C)(C)C)cc2O3)cc(-c2ccc(C(=O)O)cc2)n1`, the figures for the uptake ratio at 5 min, 1 µM on OATP1B3 and at OATP1B1 were 3.3 and 5, respectively. Further, the Kp at 6 h in [1] turned out to be 914.
As to `COc1cc(C(=O)N2CCC3(CC2)CC(=O)c2c(cnn2C(C)C)C3)cc(-c2ccc(C(=O)O)cc2)n1` [CLESACOSTAT], the inhibition in vivo at 300 mg/kg came out at 33% in data set [2] and 82% in [3]. Besides, the Activity entry is given as “Non-Toxic” with TK6 and “Not Active” in data set [5]. Further, the IC50 was above 20 µM in data set [4], above 50 µM on Cytochrome P450 3A4 and 0.00824 µM in [6]. The dose excreted at 24 h in [7] worked out at 12%. In data set [8], the solubility thermodynamic at 24 h is 234 µM (≈ 118 µg/mL). For the same molecule, the clearance in [9] worked out at 1.3 mL/min/kg.
